According to ChEMBL document CHEMBL1152353, “Pyrimido[5,4-e][1,2,4]triazine-5,7(1H,6H)-dione derivatives as novel small molecule chaperone amplifiers” (Bioorg Med Chem Lett, 2009):
Activity calls are given as the source filed them. The calls are words filed in the database; no cut-off is given here.

How the values were obtained:
[1] = target: T1, Heat shock factor protein 1 (Homo sapiens) (UniProt Q00613); test: Amplification of HSF1 transcriptional activity in human HeLa cells assessed as granule formation pretreated for 3 hrs by immunocytochemical staining; type: cell-based
T1 sequence (whole entry): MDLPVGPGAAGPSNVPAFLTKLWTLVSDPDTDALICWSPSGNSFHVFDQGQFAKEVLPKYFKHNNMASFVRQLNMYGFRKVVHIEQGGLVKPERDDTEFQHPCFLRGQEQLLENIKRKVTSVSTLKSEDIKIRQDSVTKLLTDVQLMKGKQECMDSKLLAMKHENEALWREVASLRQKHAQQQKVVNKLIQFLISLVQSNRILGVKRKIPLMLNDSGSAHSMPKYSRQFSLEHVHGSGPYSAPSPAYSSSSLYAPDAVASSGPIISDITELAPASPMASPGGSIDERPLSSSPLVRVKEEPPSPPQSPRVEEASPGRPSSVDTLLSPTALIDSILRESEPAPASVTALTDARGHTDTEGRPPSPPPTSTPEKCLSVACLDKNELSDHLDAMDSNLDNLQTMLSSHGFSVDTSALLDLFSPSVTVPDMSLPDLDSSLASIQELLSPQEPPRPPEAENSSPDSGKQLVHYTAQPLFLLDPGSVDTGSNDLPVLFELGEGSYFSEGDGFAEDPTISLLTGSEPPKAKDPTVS
Procedure, shortened: (§1)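 HeLa cells pretreated with compound 1 h, then mild heat shock 41 °C for 2 h, no recovery; control arm pretreated 3 h at 37 °C without heat shock. Compound diluted 200-fold, 0.3 to 80 µM range.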

[2] = system: SK-N-SH; test: Cytoprotection against rotenone stress-induced toxicity in human SK-N-SH cells after 48 hrs by MTS assay; type: functional, cell-based
Procedure, shortened: (§2)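 SK-N-SH neuroblastoma cells (within passage 6) seeded in DMEM with 0.1% FBS for 18 h, then fresh medium with 200 nM rotenone (final) plus compound, 0.019 to 10 µM. Incubated 48 h, then MTS viability read. Cytoprotection expressed as viability increase over the rotenone DMSO control; EC50 = concentration giving half-maximal protection. Data averaged over multiple tests.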

[3] = system: SK-N-SH; test: Cytoprotection against rotenone stress-induced toxicity in human SK-N-SH cells assessed as increase in cell viability after 48 hrs by MTS assay relative to control; type: functional; design: concentration or dose not given beside the values; procedure, shortened: as §2
[4] = Cytotoxicity against human HeLa cells after 72 hrs by MTS assay; type: cell-based; details: HeLa cells
Procedure, shortened: (§3)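 HeLa (8000 cells/well) or SK-N-SH (14,000 cells/well) cells seeded in DMEM with 10% FBS for 18 h. Compound added at 1:200 dilution, final 0.3 to 80 µM, 0.5% v/v DMSO. Exposure 72 h, then MTS/PMS for 4 h, SDS to 1.4% w/v, absorbance at 492 nm. CC50 = concentration giving half-maximal cytotoxicity.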

[5] = Cytotoxicity against human SK-N-SH cells after 72 hrs by MTS assay; type: cell-based; procedure, shortened: as §3
[6] = target: T1, Heat shock factor protein 1 (Homo sapiens); test: Amplification of HSF1 transcriptional activity in human HeLa cells assessed as […] granule count at 80 uM by immunocytochemical staining; type: cell-based; procedure, shortened: as §1
[7] = target: T2, Heat shock factor protein 1 (Homo sapiens, UniProt Q00613); test: Amplification of HSF1 transcriptional activity in human heat shock-induced HeLa cells assessed as granule formation treated 1 hr before heat shock challenge measured after 2 hrs without recovery time by immunocytochemical staining; type: cell-based
T2 sequence (Q00613 whole entry): T1 sequence (whole entry)
Procedure, shortened: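 HeLa cells given compound 1 h before mild heat shock at 41 °C for 2 h, no recovery; compound diluted 200-fold, 0.3 to 80 µM. Unstressed control plates kept at 37 °C for 3 h. HSF1 immunocytochemical staining, imaged at 10×.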

[8] = system: SH-SY5Y; test: Cytoprotection against oxygen-glucose deprivation-induced cytotoxicity in human SH-SY5Y cells at 0.5 uM after 28 hrs by MTS assay; type: functional
Procedure, shortened: (§4)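 SH-SY5Y cells plated on collagen I-coated wells, grown 16–24 h in complete medium, washed twice in deoxygenated glucose- and serum-free medium; compound added within 1 h before OGD. Chambers flushed with 95% N₂/5% CO₂, residual O₂ <1%, held at 37 °C for 28 h. MTS viability; cytoprotection = (MTS_compound − MTS_DMSO)/MTS_DMSO × 100% versus OGD DMSO control.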

[9] = system: SH-SY5Y; test: Cytoprotection against oxygen-glucose deprivation-induced cytotoxicity in human SH-SY5Y cells at 1 uM after 28 hrs by MTS assay; type: functional; procedure, shortened: as §4
[10] = system: SH-SY5Y; test: Cytoprotection against oxygen-glucose deprivation-induced cytotoxicity in human SH-SY5Y cells at 2.5 uM after 28 hrs by MTS assay; type: functional; procedure, shortened: as §4
[11] = system: SK-N-SH; test: Cytoprotection against rotenone stress-induced toxicity in human SK-N-SH cells at 0.63 uM after 48 hrs by MTS assay; type: functional; procedure, shortened: as §2
[12] = system: SK-N-SH; test: Cytoprotection against rotenone stress-induced toxicity in human SK-N-SH cells at 1.25 uM after 48 hrs by MTS assay; type: functional; procedure, shortened: as §2
[13] = Homo sapiens, SK-N-SH, 48 h, read-out: EC50

| SMILES | Activity [1] | EC50 [2, 13] [µM] | Activity [3] | CC50 at 72 h [4] [µM] | CC50 at 72 h [5] [µM] | Activity [6] [%] | EC50 [7] | EC50 ([2]; sk-n-sh) | Activity [8] [%] | Activity [9] [%] | Activity [10] [%] | Activity [11] [%] | Activity [12] [%] |
| --- | --- | --- | --- | --- | --- | --- | --- | --- | --- | --- | --- | --- | --- |
| CCCCn1nc(-c2ncc[nH]2)nc2c(=O)n(C)c(=O)nc1-2 | inactive | 0.3 | 56% | 3.6 | 1.3 |  |  |  |  |  |  |  |  |
| CCn1nc(-c2ncc[nH]2)nc2c(=O)n(C)c(=O)nc1-2 | inactive | 2.71 | 62% | 11.9 | 3.6 |  |  |  |  |  |  |  |  |
| CC(C)Cn1nc(-c2nc3ccccc3s2)nc2c(=O)n(C)c(=O)nc1-2 | inactive | 0.27 | 67% | 7.9 | 3.7 |  |  |  |  |  |  |  |  |
| CCCn1nc(-c2nc3ccccc3s2)nc2c(=O)n(C)c(=O)nc1-2 | inactive | 0.55 | 55% | 15.6 | 5.4 | 25 |  |  |  |  |  |  |  |
| Cn1c(=O)nc2[nH]nc(-c3cccs3)nc-2c1=O |  |  | inactive |  |  |  | Not Active | Not Active |  |  |  |  |  |
| CCCCn1nc(-c2ccc[nH]2)[n+]([O-])c2c(=O)n(C)c(=O)nc1-2 | inactive | 0.64 | 49% | 6.3 | 1.5 |  |  |  |  |  |  |  |  |
| CC(C)CCn1nc(-c2nc3ccccc3s2)nc2c(=O)n(C)c(=O)nc1-2 | inactive | 0.24 | 44% | 16.9 | 10.7 |  |  |  |  |  |  |  |  |
| CCn1nc(-c2cccs2)nc2c(=O)n(C)c(=O)nc1-2 | inactive | 0.41 | 53% | 10.5 | 9.9 |  |  |  | 18 | 48 | 14 |  |  |
| CCCCn1nc(-c2nccs2)nc2c(=O)n(C)c(=O)nc1-2 | inactive |  | 55% | 2.5 | 1.4 |  |  |  | 7 | 23 | 39 | 55 |  |
| CCCCn1nc(-c2ccc(C)s2)[n+]([O-])c2c(=O)n(C)c(=O)nc1-2 | inactive | 0.19 | 27% | 6.6 | 7.2 |  |  |  |  |  |  |  |  |
| Cn1c(=O)nc2n(Cc3ccccc3)nc(-c3nc4ccccc4s3)nc-2c1=O | inactive | 2.34 | 27% | 7.3 | 5.6 |  |  |  |  |  |  |  |  |
| CCn1nc(-c2ccc(C)o2)nc2c(=O)n(C)c(=O)nc1-2 | inactive | 1.84 | 50% | 22.3 | 8.2 |  |  |  |  |  |  |  |  |
| CCn1nc(-c2ccc(C)s2)[n+]([O-])c2c(=O)n(C)c(=O)nc1-2 | inactive | 1.1 | 57% | 15 | 27.2 |  |  |  |  |  |  |  |  |
| CCCCn1nc(-c2ccccc2)nc2c(=O)n(C)c(=O)nc1-2 | inactive | 0.49 | 58% | 18.5 | 9.8 |  |  |  |  |  |  |  |  |
| CCCCn1nc(-c2ccc(C)o2)[n+]([O-])c2c(=O)n(C)c(=O)nc1-2 | inactive |  | 49% | 9 | 6.6 |  |  |  |  |  |  |  | 49 |
| CCn1nc(-c2ccco2)nc2c(=O)n(C)c(=O)nc1-2 | inactive |  | 64% | 5.6 | 2.8 |  |  |  |  |  |  |  | 64 |
| CCn1nc(-c2ccc[nH]2)[n+]([O-])c2c(=O)n(C)c(=O)nc1-2 | inactive | 0.17 | 35% | 5.2 | 1.9 |  |  |  |  |  |  |  |  |
| CCn1nc(-c2ccc[nH]2)nc2c(=O)n(C)c(=O)nc1-2 | inactive | 0.68 | 44% | 10.7 | 4.3 |  |  |  |  |  |  |  |  |
| CCCCn1nc(-c2nc3ccccc3s2)nc2c(=O)n(C)c(=O)nc1-2 | inactive | 0.23 | 53% | 8.7 | 8.4 |  |  |  | 14 | 38 | 80 |  |  |
| CCn1nc(-c2ccc(C)o2)[n+]([O-])c2c(=O)n(C)c(=O)nc1-2 | inactive |  | 56% | 9.8 | 3.3 |  |  |  |  |  |  |  | 56 |
| CCCCn1nc(-c2ccc(C)s2)nc2c(=O)n(C)c(=O)nc1-2 | inactive |  | 44% | 15.3 | 18.2 |  |  |  |  |  |  |  | 44 |
| CCCCn1nc(-c2ccc(C)o2)nc2c(=O)n(C)c(=O)nc1-2 | inactive | 0.33 | 23% | 7.8 | 5.3 |  |  |  |  |  |  |  |  |
| Cn1c(=O)nc2n(Cc3ccc(F)cc3)nc(-c3nc4ccccc4s3)nc-2c1=O | inactive |  | inactive | 23.4 | 21.3 |  |  | Not Active |  |  |  |  |  |
| Cn1c(=O)[nH]c2nnc(-c3cccs3)nc2c1=O |  |  |  | > 80 | > 80 |  |  |  |  |  |  |  |  |
